The entries come from a sample that favours hits as a whole.
Insulin prom act – TRM-6 insulin promoter activation; TRM-6 cells (human fetal islet line), insulin promoter eGFP reporter, imaging; plate-scaled: unstimulated 0, stimulated control 100; activation, % at 2 µM; actives 0.81% (n = 130,000);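 active = activation at 2 µM above a set limit, confirmed on inspection of the cell images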;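 also: share of cells whose green reporter signal exceeds an intensity cutoff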
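Assay system: TRM-6 human fetal islet cells, insulin promoter–eGFP reporter; Also added: 0.75 µM tamoxifen as reporter inducer; Schedule: 15 h tamoxifen pre-treatment, 48 h compound treatment at 37 °C; Signal: fixed-cell fluorescence microscopy, eGFP plus Hoechst; Read-out: percent activation from GFP-positive cell fraction; Control set: stimulated and unstimulated wells.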
Numbers without * were called inactive.

SMILES	Insulin prom act
CC(C)(C)OC(=O)C(Cl)(C(=O)OC(C)(C)C)c1ccc2nnnn2n1	-8
CCOC(=O)/C(C#N)=C/c1cccc(F)c1	7
O=C(CCCCC(=O)NC1CCCC1)NC1CCCC1	-7
N#Cc1c(C(F)(F)F)cc(-c2ccccc2)nc1SCc1nc(N)nc(N2CCOCC2)n1	251*
Cn1c(=O)c2c(nc(CN3CCN(Cc4ccccc4)CC3)n2Cc2ccccc2)n(C)c1=O	-80
CC1=C(C(=O)OCC2CCCO2)C(c2coc3ccccc3c2=O)C2=C(CCCC2=O)N1 (centres undefined)	-7
Nc1ccc(C(=O)c2ccccc2C(=O)O)cc1Cl	5
FC(F)(F)c1cnc(-c2cnc(-c3cccnc3)nc2)c(Cl)c1	-2
Fc1ccc(NCc2n[nH]c(=S)n2Cc2ccccc2)cc1	0
CC(NC(=O)C(C(=O)c1cccc([N+](=O)[O-])c1)n1cc(Cl)ccc1=O)c1ccccc1 (centres undefined)	119
CCSCc1nnc(SCC(=O)Nc2cccc(SC)c2)n1C	425*
CCOC(=O)/C=C1\NC(=O)C(C)S1 (centres undefined)	-4
CCCn1nnc(NC(=O)c2ccc(Br)cc2)n1	-79
CCOc1cc(NC(=O)c2cccs2)c(OCC)cc1NC(=O)c1ccco1	-3
CC(C)c1ccc(C(=O)NCCCN(C)C)cc1	7
O=C(Nc1cccc(-c2nc3cccnc3s2)c1)c1ccco1	481*
CCCSc1nc(O)c(C(c2ccc(OC)c(O)c2)c2c(O)nc(SCCC)n(C)c2=O)c(=O)n1C	10
c1ccc(Oc2ccc(-c3ccnc4ncnn34)cc2)cc1	397*
Clc1cccc(N2CCN(c3nnnn3-c3ccccc3)CC2)c1	7
Cc1sc2nc(CN(C(=O)NC3CCCCC3)C3CCCCC3)[nH]c(=O)c2c1C	363
O=C(/C=C/c1cccc([N+](=O)[O-])c1)NCCN1CCOCC1	7
CCn1c(SCC(=O)O)nc2ccccc21	0
CC(NC(=O)C12CC3(C)CC(C)(CC(C)(C3)C1)C2)C(=O)O (centres undefined)	-71
CCOC(=O)c1c(NC(=O)Cc2cccs2)sc(C(=O)NC2CCCCC2)c1C	153*
CCN(Cc1ccccc1)C(=O)C1CCN(CC2CC=CCC2)CC1 (centres undefined)	8
SMILES	Insulin prom act
O=C(C1CCCO1)N1CCN(C(=S)Nc2ccc(F)cc2)CC1 (centres undefined)	-3
CCOc1ccc(OCCN2CCCCC2)cc1	-62
COc1cc(OC)cc(C(=O)OCc2cc3ccccc3[nH]c2=O)c1	-71
Cn1c(=O)[nH]c(=O)c2c1ncn2CCCc1ccccc1	-40
CN1CC=C2C(C#N)=C(N)C(C#N)(C#N)[C@H](c3cccs3)[C@H]2C1	108
CCOP(=O)(O)c1ccccc1OCCCCCOc1ccccc1P(=O)(O)OCC	3
Cc1ccc(/C=C2/C(=O)N=C(N)N2C)s1	158
O=C(/C=C/c1ccccc1Cl)NCCc1ccc(F)cc1	3
O=C1C(=O)N(CCN2CCOCC2)C(c2ccncc2)/C1=C(/O)c1ccc2c(c1)OCO2 (centres undefined)	4
O=C(Nc1c(C(=O)NCc2ccco2)cnn1-c1ccccc1)c1cccc(F)c1	287*
CN(C)c1nc(N)nc(CSc2nnnn2-c2ccc(F)cc2)n1	8
COc1ccc(CN(C)CC(=O)Nc2cc(OC)c([N+](=O)[O-])cc2C)c(OC)c1	-71
COc1ccc([N+](=O)[O-])cc1NC(=O)CCN1CCN(CCO)CC1	-7
CCOc1cc(CN2CCN(C(=O)c3ccco3)CC2)ccc1OC	9
O=C1NN(c2ccc(F)cc2)C(=O)/C1=C\C=C\c1ccco1	3
COc1ccccc1N1CCN(S(=O)(=O)c2ccc3c4c(cccc24)C(=O)N3C)CC1	7
O=C(O)C1CC(=O)N(c2ccc(OCc3c(F)cccc3Cl)cc2)C1 (centres undefined)	0
O=[N+]([O-])c1ccc(N/N=C/c2sc(N3CCOCC3)nc2-c2ccccc2)c(S(=O)(=O)Nc2ccc(Cl)cc2)c1	488*
COc1ccccc1OCCSc1nnc(C)n1-c1ccccc1	83*
O=C(CSc1nc2ccccc2s1)NNC(=S)Nc1ccccc1	-3
Cc1cccc(OCC(=O)N/N=C/CC(C)c2ccccc2)c1C (centres undefined)	0
CCOc1ccc(C=NC23CN4CN(CN(C4)C2)C3)cc1	191*
Cc1cccnc1NC(=O)CSc1nnc(Cc2ccccc2)o1	-5
CN1c2ccccc2N(C)C1c1ccc2c(c1)OCO2	193
Cc1cc(N=Nc2ccccc2)c(NCC(O)C(O)C(O)CO)cc1C (centres undefined)	-82
S=C(Nc1ccc(Cl)c(Cl)c1)NC1CCCCC1	9
CCC(=O)N(c1ccc(F)cc1)C1C=CS(=O)(=O)C1 (centres undefined)	0
CCOC(=O)c1cc2sccc2n1CC(=O)N1CCCc2ccccc21	9
CCOC(=O)c1ccccc1NC(=O)c1ccc(N(C)S(C)(=O)=O)cc1	388

Screening results (PubChem)
